Laboratory results taken from ChEMBL document CHEMBL4619772 (J Med Chem, 2020).

Columns and labels:
[1] = Inhibition of pseudotyped HIV/EBOV GP infected in human A549 cells assessed as reduction in virus entry measured after 48 hrs by luciferase reporter gene assay; assay type: cell-based, Ebolavirus; conditions: Orthoebolavirus, A549, 48 h
A549 [2] = experiment: Inhibition of pseudotyped HIV/EBOV GP infected in human A549 cells assessed as reduction in virus entry at 12.5 uM measured after 48 hrs by luciferase reporter gene assay relative to control; assay type: cell-based; conditions: Ebolavirus
Method in brief: (§1)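 Low-passage A549 cells are infected with HIV-based pseudovirions carrying EBOV or MARV GP and a luciferase reporter, with or without compound at 12.5 μM. […] Toremifene is the positive control.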

[3] = Inhibition of pseudotyped HIV/MARV GP infected in human A549 cells assessed as reduction in virus entry measured after 48 hrs by luciferase reporter gene assay; assay type: cell-based, Marburgvirus; conditions: Orthomarburgvirus, A549, 48 h
A549 [4] = experiment: Inhibition of pseudotyped HIV/MARV GP infected in human A549 cells assessed as reduction in virus entry at 12.5 uM measured after 48 hrs by luciferase reporter gene assay relative to control; assay type: cell-based; conditions: Marburgvirus; method in brief: as §1
[5] = Selectivity index, ratio of CC50 for human A549 cells to EC50 for HIV/EBOV-GP infected in human A549 cells; assay type: toxicity, cell-based; conditions: read-out: Ratio CC50/EC50
Method in brief: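 Ratio CC50/EC50. CC50 is A549 cytotoxicity by CellTiter 96 aqueous nonradioactive cell proliferation assay.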

Zaire ebolavirus [6] = experiment: Antiviral activity against Ebola virus 1976 Mayinga infected in human HeLa cells pretreated for 1 hr followed by virus infection measured after 24 hrs by Hoechst staining-based immunofluorescence assay; assay type: functional, organism-based
Marburgvirus [7] = experiment: Antiviral activity against Marburg virus Lake Victoria, 2005 Angola infected in human HeLa cells pretreated for 1 hr followed by virus infection measured after 24 hrs by Hoechst staining-based immunofluorescence assay; assay type: functional, organism-based, Lake Victoria marburgvirus; conditions: Orthomarburgvirus, Angola2005, HeLa
[8] = Selectivity index, ratio of CC50 for human HeLa cells to EC50 for Ebola virus 1976 Mayinga in human HeLa cells; assay type: toxicity, cell-based; conditions: read-out: Ratio CC50/EC50
[9] = Metabolic stability in human pooled plasma assessed as parent compound remaining at 20 uM after 60 mins by HPLC analysis; assay type: ADME, cell-free; conditions: read-out: Stability
Method in brief: (§2)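 Stability is reported as % of compound remaining after 60 min incubation in plasma or liver microsomes, relative to t0.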

[10] = Metabolic stability in Sprague-Dawley rat pooled plasma assessed as parent compound remaining at 20 uM after 60 mins by HPLC analysis; assay type: ADME, cell-free; conditions: read-out: Stability; method in brief: as §2
[11] = Metabolic stability in human liver microsomes assessed as parent compound remaining after 60 mins in presence of NADPH by HPLC analysis; assay type: ADME, Microsome; conditions: read-out: Stability; method in brief: as §2
[12] = Metabolic stability in Fischer F344 rat liver microsomes assessed as parent compound remaining after 60 mins in presence of NADPH by HPLC analysis; assay type: ADME, Microsome; conditions: read-out: Stability; method in brief: as §2
Cytochrome P450 3A4 [13] = biological target: T1, Cytochrome P450 3A4 (Homo sapiens, UniProt P08684); experiment: Inhibition of recombinant human CYP3A4 expressed in baculovirus infected insect cell microsomes using vivid DBOMF as substrate preincubated for 10 mins followed by substrate addition and measured after 25 mins in presence of […] by fluorescence assay; assay type: ADME
Method in brief: (§3)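 CYP3A4 inhibition IC50 is determined with 10 μM quinidine as positive inhibitor control, from three replicates; errors are estimated <10%.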

Cytochrome P450 2C9 [14] = biological target: T2, Cytochrome P450 2C9 (Homo sapiens, UniProt P11712); experiment: Inhibition of recombinant human CYP2C9 expressed in baculovirus infected insect cell microsomes using vivid BOMF as substrate preincubated for 10 mins followed by substrate addition and measured after 25 mins in presence of […] by fluorescence assay; assay type: ADME
Method in brief: (§4)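 CYP2C9 inhibition IC50 is determined with 30 μM sulfaphenazole as positive inhibitor control, from three replicates; errors are estimated <10%.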

Cytochrome P450 3A4 [15] = biological target: T1, Cytochrome P450 3A4; experiment: Inhibition of recombinant human CYP3A4 expressed in baculovirus infected insect cell microsomes using fluorescent substrate in presence of NADPH by fluorescence assay; assay type: ADME; method in brief: as §3
Cytochrome P450 2C9 [16] = biological target: T2, Cytochrome P450 2C9; experiment: Inhibition of recombinant human CYP2C9 expressed in baculovirus infected insect cell microsomes using fluorescent substrate in presence of NADPH by fluorescence assay; assay type: ADME; method in brief: as §4
Zaire ebolavirus [17] = experiment: Antiviral activity against Ebola virus 1976 Mayinga infected in African green monkey Vero cells pretreated for 1 hr followed by virus infection measured after 24 hrs by Hoechst staining-based immunofluorescence assay; assay type: functional, organism-based
[18] = Selectivity index, ratio of CC50 for African green monkey Vero cells to EC50 for Ebola virus 1976 Mayinga infected in African green monkey Vero cells; assay type: toxicity; conditions: read-out: Ratio CC50/EC50
Zaire ebolavirus [19] = experiment: Antiviral activity against Ebola virus 1976 Mayinga infected in African green monkey Vero cells; assay type: functional, organism-based
Marburgvirus [20] = experiment: Antiviral activity against Marburg virus Lake Victoria, 2005 Angola infected in African green monkey Vero cells; assay type: functional, organism-based, Lake Victoria marburgvirus; conditions: Orthomarburgvirus, Angola2005, Vero

T1 sequence (P08684 whole entry): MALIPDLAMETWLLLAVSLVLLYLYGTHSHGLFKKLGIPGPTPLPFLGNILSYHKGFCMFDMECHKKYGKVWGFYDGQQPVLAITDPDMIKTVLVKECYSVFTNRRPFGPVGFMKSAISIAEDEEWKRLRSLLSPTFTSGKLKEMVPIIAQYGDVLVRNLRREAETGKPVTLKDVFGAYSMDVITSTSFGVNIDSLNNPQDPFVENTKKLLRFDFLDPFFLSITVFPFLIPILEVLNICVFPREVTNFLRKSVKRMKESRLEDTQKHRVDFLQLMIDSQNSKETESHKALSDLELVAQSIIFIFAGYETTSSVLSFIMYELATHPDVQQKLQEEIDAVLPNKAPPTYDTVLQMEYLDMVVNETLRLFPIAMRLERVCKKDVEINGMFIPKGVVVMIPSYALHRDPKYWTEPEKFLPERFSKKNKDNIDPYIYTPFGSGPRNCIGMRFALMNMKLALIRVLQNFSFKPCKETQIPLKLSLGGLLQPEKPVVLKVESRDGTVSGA
T2 sequence (P11712 whole entry): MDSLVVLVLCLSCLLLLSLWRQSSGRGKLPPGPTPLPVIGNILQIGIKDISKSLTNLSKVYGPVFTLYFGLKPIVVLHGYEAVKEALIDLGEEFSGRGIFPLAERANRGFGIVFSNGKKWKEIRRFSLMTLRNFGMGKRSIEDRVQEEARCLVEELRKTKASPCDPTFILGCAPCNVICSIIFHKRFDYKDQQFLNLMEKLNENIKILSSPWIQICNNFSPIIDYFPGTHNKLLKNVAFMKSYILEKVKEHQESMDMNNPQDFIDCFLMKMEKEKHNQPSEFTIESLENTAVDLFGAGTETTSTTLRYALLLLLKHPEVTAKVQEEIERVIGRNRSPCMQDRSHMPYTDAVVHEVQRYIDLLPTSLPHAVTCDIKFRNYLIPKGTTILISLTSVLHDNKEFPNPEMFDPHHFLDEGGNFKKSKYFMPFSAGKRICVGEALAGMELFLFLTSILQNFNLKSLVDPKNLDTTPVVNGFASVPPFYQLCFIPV

Q: With `CC(C)(C)c1ccc(NC(=O)c2ccc(CN3CCCCC3)cc2)c(C(C)(C)C)c1` as the compound, how does the EC50 [1] read?
A: 480 nM

Q: What about the inhibition (A549 [2]) of the same compound?
A: 99.5%

Q: What about the EC50 [3] of the same compound?
A: 2340 nM

Q: And the inhibition (A549 [4])?
A: 85%

Q: And the selectivity ratio [5]?
A: 76

Q: And the EC50 (Zaire ebolavirus [6])?
A: 590 nM

Q: What about the EC50 (Marburgvirus [7]) of the same compound?
A: 2000 nM

Q: And the selectivity ratio [8]?
A: 227

Q: What about the remaining at 1 h, 20 µM [9] of the same compound?
A: 85%

Q: And the remaining at 1 h, 20 µM [10]?
A: 82%

Q: And the remaining at 1 h [11]?
A: 17%

Q: And the remaining at 1 h [12]?
A: 99%

Q: What about the IC50 (Cytochrome P450 3A4 [13]) of the same compound?
A: > 100000 nM

Q: What about the IC50 (Cytochrome P450 2C9 [14]) of the same compound?
A: 18600 nM

Q: Which results are given for `O=C(Nc1ccc(C23CC4CC(CC(C4)C2)C3)cc1)c1ccc(CN2CCOCC2)cc1`?
A: EC50 [1]: 18 nM; inhibition (A549 [2]): 99%; EC50 [3]: 2790 nM; inhibition (A549 [4]): 72.5%; selectivity ratio [5]: 5440; EC50 (Zaire ebolavirus [6]): 830 nM; EC50 (Marburgvirus [7]): 520 nM; selectivity ratio [8]: 134; remaining at 1 h, 20 µM [9]: 86%; remaining at 1 h, 20 µM [10]: 86%; remaining at 1 h [11]: 34%; remaining at 1 h [12]: 57%; IC50 (Cytochrome P450 3A4 [15]): > 100000 nM; IC50 (Cytochrome P450 2C9 [16]): 3140 nM

Q: Which results are given for `O=C(Nc1ccc(SC(F)(F)F)c(Cl)c1)c1ccc(CN2CCCCC2)cc1`?
A: EC50 [1]: 1270 nM; inhibition (A549 [2]): 99.9%; EC50 [3]: 1610 nM; inhibition (A549 [4]): 99.8%; selectivity ratio [5]: 5; EC50 (Zaire ebolavirus [6]): 1120 nM; EC50 (Marburgvirus [7]): 2400 nM; selectivity ratio [8]: 14; remaining at 1 h, 20 µM [9]: 100%; remaining at 1 h, 20 µM [10]: 88%; remaining at 1 h [11]: 90%; remaining at 1 h [12]: 94%; IC50 (Cytochrome P450 3A4 [13]): 15100 nM; IC50 (Cytochrome P450 2C9 [14]): 4490 nM

Q: For `O=C(Nc1ccc(C23CC4CC(CC(C4)C2)C3)cc1)c1ccc(CN2CCCCC2)cc1`, which EC50 [1] is on record?
A: 35 nM

Q: And the inhibition (A549 [2])?
A: 99.4%

Q: And the EC50 [3]?
A: 380 nM

Q: And the inhibition (A549 [4])?
A: 99%

Q: And the selectivity ratio [5]?
A: 231

Q: What about the EC50 (Zaire ebolavirus [6]) of the same compound?
A: 110 nM

Q: And the EC50 (Marburgvirus [7])?
A: 1230 nM

Q: And the selectivity ratio [8]?
A: 202

Q: And the remaining at 1 h, 20 µM [9]?
A: 100%

Q: And the remaining at 1 h, 20 µM [10]?
A: 96%

Q: What about the remaining at 1 h [11] of the same compound?
A: 75%

Q: What about the remaining at 1 h [12] of the same compound?
A: 71%

Q: And the IC50 (Cytochrome P450 3A4 [13])?
A: > 100000 nM

Q: What about the IC50 (Cytochrome P450 2C9 [14]) of the same compound?
A: > 100000 nM

Q: Which EC50 [1] does the source give for `CC1CCN(c2ccc(NC(=O)c3ccc(CN4CCOCC4)cc3)cc2C(F)(F)F)CC1` here?
A: 12 nM

Q: And the inhibition (A549 [2])?
A: 99.3%

Q: What about the EC50 [3] of the same compound?
A: 180 nM

Q: And the inhibition (A549 [4])?
A: 92.3%

Q: What about the selectivity ratio [5] of the same compound?
A: 2090

Q: And the EC50 (Zaire ebolavirus [6])?
A: 310 nM

Q: And the EC50 (Marburgvirus [7])?
A: 820 nM

Q: And the selectivity ratio [8]?
A: 58

Q: What about the remaining at 1 h, 20 µM [9] of the same compound?
A: 100%

Q: And the remaining at 1 h, 20 µM [10]?
A: 89%

Q: What about the remaining at 1 h [11] of the same compound?
A: 64%

Q: And the remaining at 1 h [12]?
A: 75%

Q: And the IC50 (Cytochrome P450 3A4 [15])?
A: > 100000 nM

Q: And the IC50 (Cytochrome P450 2C9 [16])?
A: 4980 nM

Q: Which EC50 [1] does the source give for `CC(c1ccc(C(=O)N2CCc3cc(C(C)(C)C)ccc32)cc1)N1CCCCC1` (configuration not stated) here?
A: 2050 nM

Q: And the inhibition (A549 [2])?
A: 99.8%

Q: And the EC50 [3]?
A: 3090 nM

Q: And the inhibition (A549 [4])?
A: 98.1%

Q: And the selectivity ratio [5]?
A: 9

Q: And the EC50 (Marburgvirus [7])?
A: 3380 nM

Q: And the selectivity ratio [8]?
A: 19

Q: And the remaining at 1 h, 20 µM [9]?
A: 94%

Q: And the remaining at 1 h, 20 µM [10]?
A: 62%

Q: What about the remaining at 1 h [11] of the same compound?
A: 46%

Q: What about the remaining at 1 h [12] of the same compound?
A: 27%

Q: And the IC50 (Cytochrome P450 3A4 [13])?
A: 24000 nM

Q: And the IC50 (Cytochrome P450 2C9 [14])?
A: 7940 nM

Q: Which EC50 [1] does the source give for `COC(=O)c1ccc(NC(=O)c2ccc(CN3CCCCC3)cc2)cc1` here?
A: 9860 nM

Q: What about the inhibition (A549 [2]) of the same compound?
A: 74%

Q: What about the EC50 [3] of the same compound?
A: 530 nM

Q: And the inhibition (A549 [4])?
A: 90.7%

Q: And the selectivity ratio [5]?
A: 15

Q: And the EC50 (Zaire ebolavirus [6])?
A: > 25000 nM

Q: And the EC50 (Zaire ebolavirus [17])?
A: 2830 nM

Q: What about the remaining at 1 h, 20 µM [9] of the same compound?
A: 63%

Q: And the remaining at 1 h, 20 µM [10]?
A: 78%

Q: And the remaining at 1 h [11]?
A: 54%

Q: And the remaining at 1 h [12]?
A: 0%

Q: And the selectivity ratio [18]?
A: 35

Q: And the EC50 (Zaire ebolavirus [19])?
A: < 10000 nM

Q: And the EC50 (Marburgvirus [20])?
A: < 10000 nM
